{"source": "ChEMBL document CHEMBL4665863", "about": "(Bioorg Med Chem, 2020)", "key": {"Staphylococcus aureus [1]": {"tested_on": "Staphylococcus aureus", "assay": "Bactericidal activity against Staphylococcus aureus clinical isolate assessed as reduction in number of colony forming units at 1XMIC incubated for 24 hrs by Time-kill assay", "format": "functional"}, "Staphylococcus aureus [2]": {"tested_on": "Staphylococcus aureus", "assay": "Bactericidal activity against Staphylococcus aureus ATCC25923 assessed as reduction in number of colony forming units incubated for 24 hrs followed by re-plating and reincubation on tryptic soy agar plate for 24 hrs", "format": "functional"}, "Staphylococcus aureus [3]": {"tested_on": "Staphylococcus aureus", "assay": "Potency index, ratio of linezolid MIC to test compound MIC for antibacterial activity against methicillin-resistant Staphylococcus aureus ATCC43300 incubated for 24 hrs by CLSI-based broth microdilution method", "format": "functional"}, "Bacillus subtilis [4]": {"tested_on": "Bacillus subtilis", "assay": "Inhibition of FtsZ in Bacillus subtilis ATCC9372 assessed as inhibition of bacterial cell elongation by measuring bacterial cell length at 0.25 ug/ml incubated for 18 hrs by phase contrast microscopic analysis (reference value: 2.28 +/- 0.29 um)", "conditions": "dose 0.25 µg/ml", "summary_of_the_method": "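Compound at 0.25 μg/mL, compared with untreated cells, imaged by microscopy. For B. subtilis ATCC9372, cell length was measured (n = 15). For S. aureus ATCC CI, cell diameter was measured (n = 15). Mean and SD were reported.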"}, "Staphylococcus aureus [5]": {"tested_on": "Staphylococcus aureus", "assay": "Bacteriostatic activity against Staphylococcus aureus clinical isolate assessed as ratio of MBC to MIC", "format": "functional"}, "HeLa": {"tested_on": "HeLa", "assay": "Cytotoxicity against human Hela cells assessed as reduction in cell viability incubated for 48 hrs by MTT assay", "format": "cell-based", "summary_of_the_method": "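HeLa (human cervical cancer) cells were exposed continuously for 48 h, and viability was read by MTT.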"}, "Staphylococcus aureus [6]": {"tested_on": "Staphylococcus aureus", "assay": "Bactericidal activity against Staphylococcus aureus clinical isolate assessed as reduction in number of colony forming units at 2XMIC incubated for 12 hrs by Time-kill assay", "format": "functional"}, "Pseudomonas aeruginosa": {"tested_on": "Pseudomonas aeruginosa", "assay": "Antibacterial activity against Pseudomonas aeruginosa ATCC27853 incubated for 24 hrs by CLSI-based broth microdilution method", "format": "functional"}, "Staphylococcus aureus [7]": {"tested_on": "Staphylococcus aureus", "assay": "Potency index, ratio of PC190723 MIC to test compound MIC for antibacterial activity against methicillin-resistant Staphylococcus aureus ATCC43300 incubated for 24 hrs by CLSI-based broth microdilution method", "format": "functional"}, "Staphylococcus aureus [8]": {"tested_on": "Staphylococcus aureus", "assay": "Bactericidal activity against Staphylococcus aureus clinical isolate assessed as reduction in number of colony forming units at 0.5 times MIC incubated for 24 hrs by Time-kill assay", "format": "functional, organism-based"}, "Staphylococcus aureus [9]": {"tested_on": "Staphylococcus aureus", "assay": "Potency index, ratio of PC190723 MIC to test compound MIC for antibacterial activity against penicillin-resistant Staphylococcus aureus incubated for 24 hrs by CLSI-based broth microdilution method", "format": "functional"}, "Staphylococcus aureus [10]": {"tested_on": "Staphylococcus aureus", "assay": "Potency index, ratio of ciprofloxacin MIC to test compound MIC for antibacterial activity against methicillin-resistant Staphylococcus aureus ATCC43300 incubated for 24 hrs by CLSI-based broth microdilution method", "format": "functional"}, "Staphylococcus aureus [11]": {"tested_on": "Staphylococcus aureus", "assay": "Inhibition of FtsZ in Staphylococcus aureus clinical isolate assessed as inhibition of bacterial cell elongation by measuring bacterial cell diameter at 0.25 ug/ml incubated for 18 hrs by phase contrast microscopic analysis (reference value: 0.79 +/- 0.05 um)", "conditions": "dose 0.25 µg/ml"}, "Staphylococcus aureus [12]": {"tested_on": "Staphylococcus aureus", "assay": "Antibacterial activity against Staphylococcus aureus clinical isolate incubated for 24 hrs by CLSI-based broth microdilution method", "format": "functional"}, "Staphylococcus aureus [13]": {"tested_on": "Staphylococcus aureus", "assay": "Bacteriostatic activity against methicillin-resistant Staphylococcus aureus ATCC43300 assessed as ratio of MBC to MIC", "format": "functional"}, "Bacillus subtilis [14]": {"tested_on": "Bacillus subtilis", "assay": "Inhibition of ftsZ in Bacillus subtilis assessed as increase in enzyme polymerization kinetics measured for 30 mins by microtiter plate-based light scattering assay", "summary_of_the_method": "(§1)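 Purified recombinant B. subtilis FtsZ was used. Polymerization was followed as light scattering in microtiter plates, read as time-dependent absorbance at 340 nm at several compound concentrations. Vehicle, CIP and LIN served as controls.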"}, "Staphylococcus aureus [15]": {"tested_on": "Staphylococcus aureus", "assay": "Bacteriostatic activity against penicillin-resistant Staphylococcus aureus assessed as ratio of MBC to MIC", "format": "functional"}, "Escherichia coli": {"tested_on": "Escherichia coli", "assay": "Antibacterial activity against Escherichia coli ATCC25922 incubated for 24 hrs by CLSI-based broth microdilution method", "format": "functional", "conditions": "ATCC 25922"}, "Staphylococcus aureus [16]": {"tested_on": "Staphylococcus aureus", "assay": "Antibacterial activity against Staphylococcus aureus ATCC25923 incubated for 24 hrs by CLSI-based broth microdilution method", "format": "functional"}, "Staphylococcus aureus [17]": {"tested_on": "Staphylococcus aureus", "assay": "Antibacterial activity against penicillin-resistant Staphylococcus aureus incubated for 24 hrs by CLSI-based broth microdilution method", "format": "functional"}, "Staphylococcus aureus [18]": {"tested_on": "Staphylococcus aureus", "assay": "Bactericidal activity against penicillin-resistant Staphylococcus aureus assessed as reduction in number of colony forming units incubated for 24 hrs followed by re-plating and reincubation on tryptic soy agar plate for 24 hrs", "format": "functional"}, "Staphylococcus aureus [19]": {"tested_on": "Staphylococcus aureus", "assay": "Bactericidal activity against Staphylococcus aureus clinical isolate assessed as reduction in number of colony forming units at 4XMIC incubated for 9 hrs by Time-kill assay", "format": "functional"}, "Staphylococcus aureus [20]": {"tested_on": "Staphylococcus aureus", "assay": "Antibacterial activity against methicillin-resistant Staphylococcus aureus ATCC43300 incubated for 24 hrs by CLSI-based broth microdilution method", "format": "functional"}, "Staphylococcus aureus [21]": {"tested_on": "Staphylococcus aureus", "assay": "Bactericidal activity against Staphylococcus aureus clinical isolate assessed as reduction in number of colony forming units incubated for 24 hrs followed by re-plating and reincubation on tryptic soy agar plate for 24 hrs", "format": "functional"}, "Bacillus subtilis [22]": {"tested_on": "Bacillus subtilis", "assay": "Antibacterial activity against Bacillus subtilis ATCC9372 incubated for 24 hrs by CLSI-based broth microdilution method", "format": "functional"}, "Staphylococcus aureus [23]": {"tested_on": "Staphylococcus aureus", "assay": "Potency index, ratio of linezolid MIC to test compound MIC for antibacterial activity against penicillin-resistant Staphylococcus aureus incubated for 24 hrs by CLSI-based broth microdilution method", "format": "functional"}, "Bacillus subtilis [24]": {"tested_on": "Bacillus subtilis", "assay": "Inhibition of ftsZ in Bacillus subtilis assessed as increase in enzyme polymerization kinetics at 5 ug/ml measured for 30 mins by microtiter plate-based light scattering assay", "conditions": "dose 5.0 µg/ml", "summary_of_the_method": "as §1"}, "Bacillus pumilus": {"tested_on": "Bacillus pumilus", "assay": "Antibacterial activity against Bacillus pumilus CMCC63202 incubated for 24 hrs by CLSI-based broth microdilution method", "format": "functional"}, "Staphylococcus aureus [25]": {"tested_on": "Staphylococcus aureus", "assay": "Bacteriostatic activity against Staphylococcus aureus ATCC25923 assessed as ratio of MBC to MIC", "format": "functional"}, "Staphylococcus aureus [26]": {"tested_on": "Staphylococcus aureus", "assay": "Bactericidal activity against methicillin-resistant Staphylococcus aureus ATCC43300 assessed as reduction in number of colony forming units incubated for 24 hrs followed by re-plating and reincubation on tryptic soy agar plate for 24 hrs", "format": "functional"}, "Staphylococcus aureus [27]": {"tested_on": "Staphylococcus aureus", "assay": "In-vivo antibacterial activity against Staphylococcus aureus infected in KM mouse model assessed as reduction in bacterial load in blood at 10 mg/kg, iv administered thrice daily and measured after 48 hrs", "format": "functional, organism-based", "summary_of_the_method": "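Groups of four KM mice (average 20 g) were infected i.v. with 8.5 × 10⁸ CFU of a clinical S. aureus isolate resistant to CIP and ERY, in 0.15 mL saline. Treatment was 10 mg/kg i.v. three times daily. Vehicle was 2% DMAC, 30% PEG400/PG (1:1) and 5% HPβCD in water; vehicle and LIN arms were included. At 48 h, retro-orbital blood (0.1 mL) was plated on TSA for CFU counts.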"}}, "note": "Active and inactive are the calls of the source. The rule behind the calls is not given here.", "data": [{"smiles": "CCCCc1ccc(C2=NOC(COc3ccc(F)c(C(N)=O)c3F)C2)cc1", "note": "(stereo unspecified)", "values": [{"measurement": "Activity", "setting": "Staphylococcus aureus [1]", "value": "<1 10^3CFU/ml"}, {"measurement": "MBC", "setting": "Staphylococcus aureus [2]", "value": 0.5, "unit": "µg/mL"}, {"measurement": "Ratio", "setting": "Staphylococcus aureus [3]", "value": 8}, {"measurement": "cell length", "setting": "Bacillus subtilis [4]", "value": 29.3, "unit": "µm"}, {"measurement": "Ratio", "setting": "Staphylococcus aureus [5]", "value": 1}, {"measurement": "IC50", "setting": "HeLa", "value": "> 64", "unit": "µg/mL"}, {"measurement": "Activity", "setting": "Staphylococcus aureus [6]", "value": "<1 10^3CFU/ml"}, {"measurement": "MIC", "setting": "Pseudomonas aeruginosa", "value": "> 64", "unit": "µg/mL"}, {"measurement": "Ratio", "setting": "Staphylococcus aureus [7]", "value": 4}, {"measurement": "Activity", "setting": "Staphylococcus aureus [8]", "value": "Active"}, {"measurement": "Ratio", "setting": "Staphylococcus aureus [9]", "value": 2}, {"measurement": "Ratio", "setting": "Staphylococcus aureus [10]", "value": 64}, {"measurement": "cell diameter", "setting": "Staphylococcus aureus [11]", "value": 2.41, "unit": "µm"}, {"measurement": "MIC", "setting": "Staphylococcus aureus [12]", "value": 0.5, "unit": "µg/mL"}, {"measurement": "Ratio", "setting": "Staphylococcus aureus [13]", "value": 2}, {"measurement": "inhibition", "setting": "Bacillus subtilis [14]", "value": "Dose-dependent effect"}, {"measurement": "Ratio", "setting": "Staphylococcus aureus [15]", "value": 2}, {"measurement": "MIC", "setting": "Escherichia coli", "value": "> 64", "unit": "µg/mL"}, {"measurement": "MIC", "setting": "Staphylococcus aureus [16]", "value": 0.5, "unit": "µg/mL"}, {"measurement": "MIC", "setting": "Staphylococcus aureus [17]", "value": 0.5, "unit": "µg/mL"}, {"measurement": "MBC", "setting": "Staphylococcus aureus [18]", "value": 1, "unit": "µg/mL"}, {"measurement": "Activity", "setting": "Staphylococcus aureus [19]", "value": "<1 10^3CFU/ml"}, {"measurement": "MIC", "setting": "Staphylococcus aureus [20]", "value": 0.25, "unit": "µg/mL"}, {"measurement": "MBC", "setting": "Staphylococcus aureus [21]", "value": 0.5, "unit": "µg/mL"}, {"measurement": "MIC", "setting": "Bacillus subtilis [22]", "value": 0.5, "unit": "µg/mL"}, {"measurement": "Ratio", "setting": "Staphylococcus aureus [23]", "value": 2}, {"measurement": "FtsZ polymerization increase (active/inactive call)", "setting": "Bacillus subtilis [24]", "value": "Active"}, {"measurement": "MIC", "setting": "Bacillus pumilus", "value": "≤ 0.125", "unit": "µg/mL"}, {"measurement": "Ratio", "setting": "Staphylococcus aureus [25]", "value": 1}, {"measurement": "MBC", "setting": "Staphylococcus aureus [26]", "value": 0.5, "unit": "µg/mL"}, {"measurement": "Activity", "setting": "Staphylococcus aureus [27]", "value": "Active"}]}]}
